Bioassay records from PubChem.
Many of the other results were omitted from the sample, so hits are more common in it than they were.
HCT116 bCat-KO: beta-catenin-lacking colon tumor cell growth suppression; HCT116 beta-catenin knockout viability, CellTiter-Glo, 60 h; stronger effect = lower value; viability, % at 10 µM; 1.5% of 140,000 active; AID 818;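 active means viability at or under a set limit, the compound median less 4 SD, cut at about 6% in these data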
HUVEC inhibit: human endothelial cell proliferation inhibition. HUVEC proliferation, CellTiter-Glo luminescence, 72 h; stronger effect = lower value. viability, % at 10 µM (by protocol). 1.1% of 86,000 active. AID 648;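 active means viability at or below 30%; inactive means viability above 30%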
H69AR inhibit: growth inhibitors of human H69AR lung tumor cells; H69AR lung tumor viability, ATP luminescence, 72 h; stronger effect = lower value; viability, % at 10 µM; 6% of 85,000 active;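 active means viability at or below 40%; inactive means viability above 40%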;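 further: multidrug resistant small cell line overexpressing MRP-1 efflux transporter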
PTEN del growth: growth suppressors of cells with PTEN tumor suppressor deletion; HCT116 PTEN-null viability, CellTiter-Glo, 60 h; stronger effect = lower value; viability, % at 10 µM; 1.2% of 140,000 active; AID 827;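 active means viability at or below a set limit, 4 SD under the median of all tested compounds, cut at about 3.7% in these data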;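 further: PTEN knockout HCT116 line with beta catenin targeted HCT116 as companion control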
Fibroblast inh: blocks proliferation of human lung fibroblasts. LL 47 human lung fibroblast viability, ATP luminescence; stronger effect = lower value. viability, % at 10 µM. 1.1% of 85,000 active;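 active means viability at or below 50% in the single dose screen; inactive means viability above 50%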;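 further: compound exposure lasted 72 h before the ATP readout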
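Material: human LL 47 lung fibroblast cells; quantity: 1,150 cells/well; medium: IMEM plus 15% FBS; doses: 0.1% DMSO in all compound wells; timing: overnight attachment after seeding, then 72 h compound exposure at 37 °C; detection: CellTiter-Glo luminescence; measure: % viability of median cell-only signal; controls: cell-only wells, no compound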
Of the large screens only hits and unclear results are named; the others gave an inactive call.

Cc1ccc(C(=O)Nc2ccc(Br)cc2)cc1S(=O)(=O)Nc1ccccn1	none (no result: HUVEC inhibit, H69AR inhibit, Fibroblast inh)
Cc1cc(N2CCN(C(=O)c3ccco3)CC2)n2nc(C)c(-c3ccccc3)c2n1	H69AR inhibit 18
O=c1cc(-c2ccccc2)[nH]n1-c1nc2ccccc2[nH]1	HCT116 bCat-KO 4.5, Fibroblast inh 27 (no result: H69AR inhibit)
O=C(CN1CCN(c2ccc(F)cc2)CC1)c1ccc2c(c1)OCO2	none (no result: HUVEC inhibit, H69AR inhibit, Fibroblast inh)
COc1ccc(N2C(=O)/C(=C/c3ccc([N+](=O)[O-])cc3)C=C2c2ccccc2)cc1	H69AR inhibit 21
COC(=O)c1[nH]c2ccc(Br)cc2c1NC(=O)CN1CCN(C2CCCCC2)CC1	HCT116 bCat-KO 1.7, HUVEC inhibit 5.7, H69AR inhibit 2.9, PTEN del growth 1.8, Fibroblast inh 16
O=C(NC1CCCc2ccccc21)C(Cc1ccccc1)NS(=O)(=O)c1cccs1 (stereo not drawn)	none (no result: HUVEC inhibit, H69AR inhibit, Fibroblast inh)
CCCCOP(=O)(OCCCC)C1(NS(=O)(=O)c2ccccc2)C=CC(=O)c2ccccc21 (stereo not drawn)	H69AR inhibit 12
Cc1ccc(-c2nn(C)c(=O)c3ccccc23)cc1CNC(=O)Cn1nc(-c2ccccc2)c2ccccc2c1=O	H69AR inhibit 1.6
COc1ccc(/C=C/C(=O)c2ccc3c(c2)OCCO3)cc1[N+](=O)[O-]	none (no result: HUVEC inhibit, H69AR inhibit, Fibroblast inh)
CC(C)(C)c1ccc(OCC(O)CSc2ncn[nH]2)cc1 (stereo not drawn)	none (no result: PTEN del growth)
O=C(NCCc1c[nH]c2ccccc12)c1ccc([N+](=O)[O-])cc1	none (no result: HUVEC inhibit, H69AR inhibit, Fibroblast inh)
O=C(Nc1cc(N2CCOCC2)ncn1)Nc1cccc2ccccc12	H69AR inhibit 32.5
COC(=O)[C@H](Cc1ccccc1)NC(=O)O[C@@H]1C(=O)c2cc(Br)ccc2O[C@H]1c1cccc(OC)c1	none (no result: HUVEC inhibit, H69AR inhibit, Fibroblast inh)
Cc1onc(-c2ccccc2)c1C(=O)N/N=C/C(Br)=C/c1ccccc1	HCT116 bCat-KO 3.6, PTEN del growth 2.9 (no result: HUVEC inhibit, H69AR inhibit, Fibroblast inh)
C/C(=N\NC(=O)C(=O)Nc1cccc(Cl)c1C)c1ccncc1	none (no result: HUVEC inhibit, H69AR inhibit, Fibroblast inh)
CCOC(=O)N1CCN(c2c(F)cc3[nH]c(=S)[nH]c3c2Br)CC1	H69AR inhibit 8.9
Cc1ccccc1-c1cc(C(=O)Nc2sc(C)c(C)c2C(N)=O)c2ccccc2n1	none (no result: HUVEC inhibit, H69AR inhibit, Fibroblast inh)
O=C(c1ccc(S(=O)(=O)N2CCC(c3nc4ccccc4[nH]3)CC2)cc1)N1CCOCC1	none
N#Cc1c(/N=C/c2ccco2)oc(-c2ccccc2)c1-c1ccccc1	none
COc1ccc2c(c1)c1ncnc(N3CCN(Cc4ccc5c(c4)OCO5)CC3)c1n2C	H69AR inhibit 27.6
Cc1onc(-c2ccccc2)c1C(=O)Nc1sc2c(c1C#N)CCC2	H69AR inhibit 16
Nc1nc(-c2ccccc2)nc2sc3c(c12)CCCC3	none (no result: HUVEC inhibit, H69AR inhibit, Fibroblast inh)
Cc1ccc2nc(NC3=NCN(Cc4ccco4)CN3)nc(C)c2c1	none (no result: HCT116 bCat-KO, PTEN del growth)
O=C1c2ccccc2-c2onc3ccc(Oc4ccccc4)c1c23	HCT116 bCat-KO 1.9, HUVEC inhibit 4.4, H69AR inhibit 2.1, PTEN del growth 1.5, Fibroblast inh 2.8
Cc1cc(C(=O)N/N=C/c2cc(Br)cc(Br)c2OC(=O)c2ccccc2)n[nH]1	HCT116 bCat-KO 5.1 (no result: HUVEC inhibit, H69AR inhibit, Fibroblast inh)
CCN(CC)S(=O)(=O)c1ccc2oc(C(=O)NCC3COc4ccccc4O3)c(C)c2c1 (stereo not drawn)	H69AR inhibit 32
Cc1ccc(-c2noc(C3CCCN(S(=O)(=O)c4ccc5ccccc5c4)C3)n2)o1 (stereo not drawn)	none
Cc1nn(-c2ccc(F)cc2)c(C)c1NS(=O)(=O)c1ccc2ccccc2c1	H69AR inhibit 36
COc1ccc(N2CCN(S(=O)(=O)c3cccc(C(F)(F)F)c3)CC2)cc1	none
Cc1cc(=O)oc2cc(OCC(=O)N3c4ccccc4CC3C)ccc12 (stereo not drawn)	H69AR inhibit 24
CC1(C)Cc2c(C#N)c(N3CCN(C(=O)c4ccccc4)CC3)nc(Cc3ccccc3)c2CO1	H69AR inhibit 29
COc1ccc(/C=N/NC(=O)c2c(-c3ccccc3)noc2C)cc1	none (no result: HUVEC inhibit, H69AR inhibit, Fibroblast inh)
COc1ccc(S(=O)(=O)N(CCc2ccccc2)CC(=O)O)cc1	none
O=C(O)c1cn(-c2ccccc2)nc1-c1ccncc1	none
CC(C)C(NC(=O)c1ccc(F)cc1)C(=O)OCC(=O)N1CC(=O)Nc2ccccc21 (stereo not drawn)	none (no result: HUVEC inhibit, H69AR inhibit, Fibroblast inh)
C/C(=N\NC(=O)c1nonc1N)c1cccs1	none (no result: HUVEC inhibit, H69AR inhibit, Fibroblast inh)
Cc1ccc(N2C(N)=C(C#N)C(c3cccnc3)C3=C2CCCC3=O)cc1 (stereo not drawn)	H69AR inhibit 30
OC(CNc1ccccc1)COc1ccc(OCC(O)CNc2ccccc2)cc1 (stereo not drawn)	HCT116 bCat-KO 1.7, PTEN del growth 1.6 (no result: HUVEC inhibit, H69AR inhibit, Fibroblast inh)
O=C(NCc1cccnc1)c1ccc(Cl)c(Cl)c1	none
Cc1onc(-c2ccccc2)c1C(=O)Nc1sc2c(c1C(N)=O)CCC2	H69AR inhibit 34
COc1ccc(C)cc1C(=O)CCC(=O)Nc1ccccc1N1CCOCC1	HCT116 bCat-KO 1.2, PTEN del growth 1.2
Cc1ccc(C(=O)NNC(=O)c2cccc(S(=O)(=O)N3CCN(c4ccccc4)CC3)c2)cc1	none (no result: HUVEC inhibit, H69AR inhibit, Fibroblast inh)
Cc1cnc(-c2nnc(N(C)C(=O)c3cnccn3)s2)cn1	none (no result: HCT116 bCat-KO, PTEN del growth)
